Experimental data taken from ChEMBL document CHEMBL2150952 (J Med Chem, 2011).
The source made the active and inactive calls. No cut-off for these calls is given here.

What was measured:
Stearoyl-CoA desaturase = molecular target: T1, Stearoyl-CoA desaturase (Homo sapiens, UniProt O00767); test: Inhibition of SCD-1 activity in organic anion transporting polypeptides-deficient human HepG2 cells assessed as reduction in [I-14C] stearoyl CoA desaturation by scintillation counting; assay type: cell-based
T1 sequence (O00767 whole entry): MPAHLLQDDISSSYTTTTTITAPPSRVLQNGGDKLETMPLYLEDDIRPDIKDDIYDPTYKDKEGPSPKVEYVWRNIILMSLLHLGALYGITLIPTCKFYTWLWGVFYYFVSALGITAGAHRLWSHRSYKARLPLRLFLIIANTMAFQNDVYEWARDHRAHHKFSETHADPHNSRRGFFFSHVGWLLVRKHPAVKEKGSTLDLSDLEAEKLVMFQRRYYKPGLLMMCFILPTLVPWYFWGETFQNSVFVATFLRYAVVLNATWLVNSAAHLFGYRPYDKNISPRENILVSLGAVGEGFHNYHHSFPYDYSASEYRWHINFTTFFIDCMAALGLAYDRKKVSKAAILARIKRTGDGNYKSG

[1] = Ratio drug uptake in liver to plasma of C57BL6 mouse at 10 mg/kg, po measured 6 hrs post dose; assay type: ADME, organism-based; set-up: dose 10 mg/kg, route oral; details: liver and plasma
Summary of the method: (§1)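 Single oral dose of 10 mg/kg in 0.5% methylcellulose to fed C57BL6 mice (n = 2). Animals sacrificed 6 h post dose. Plasma, liver, skin and Harderian gland collected. Tissues homogenized in MeCN/water with internal standard and drug quantified by LC-MS against a standard curve made in blank plasma. Concentration ratio calculated.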

Liver = test: Ratio drug uptake in liver to harderian gland of C57BL6 mouse at 10 mg/kg, po measured 6 hrs post dose; assay type: ADME, organism-based; set-up: dose 10 mg/kg, route oral; details: in vivo; summary of the method: as §1
HepG2 = test: Ratio IC50 for SCD-1 activity in organic anion transporting polypeptides-deficient human HepG2 cells to IC50 for SCD-1 activity in Sprague-Dawley rat Hepatocytes expressing organic anion transporting polypeptides; assay type: cell-based
Summary of the method: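 Cellular SCD IC50s measured in human HepG2 cells (lacking active OATPs) and in rat hepatocytes (active OATPs). Hepatocytes preincubated with compound for 15 min at 37 °C, then given 14C-stearic acid (final 0.5 μCi/ml) for 1 h with shaking. Lipids hydrolysed in 2N NaOH at 75 °C, acidified and extracted. Radiolabelled oleic and stearic acid resolved by HPLC with flow scintillation detection. Mean of at least n = 3. HepG2 IC50 divided by hepatocyte IC50.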

Acyl-CoA desaturase 1 [2] = molecular target: T2, Acyl-CoA desaturase 1 (Rattus norvegicus, UniProt P07308); test: Inhibition of SCD-1 activity in Sprague-Dawley rat Hepatocytes expressing organic anion transporting polypeptides assessed as reduction in [I-14C] […] desaturation by scintillation counting; assay type: cell-based, Hepatocyte
T2 sequence (P07308 whole entry): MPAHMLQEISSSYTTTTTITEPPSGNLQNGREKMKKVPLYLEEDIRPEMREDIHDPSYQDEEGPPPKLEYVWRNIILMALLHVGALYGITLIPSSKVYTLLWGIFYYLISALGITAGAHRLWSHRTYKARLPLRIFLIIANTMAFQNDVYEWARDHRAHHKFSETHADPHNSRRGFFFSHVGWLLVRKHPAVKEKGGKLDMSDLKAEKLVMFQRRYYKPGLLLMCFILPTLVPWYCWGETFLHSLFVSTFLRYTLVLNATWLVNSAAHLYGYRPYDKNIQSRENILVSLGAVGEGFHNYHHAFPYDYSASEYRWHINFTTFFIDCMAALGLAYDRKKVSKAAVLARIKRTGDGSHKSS
Summary of the method: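 Rat hepatocytes (4 × 10^6 cells/mL) were preincubated with compound for 15 min at 37 °C/5% CO2. 14C-stearic acid (final 0.5 μCi/mL) was then added for 1 h with shaking. Cells were washed, hydrolyzed in 2N NaOH at 75 °C for 1 h, acidified and extracted. Radiolabeled oleic and stearic acids were quantified by HPLC with flow scintillation detection. Mean of at least n = 3.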

Acyl-CoA desaturase 1 [3] = molecular target: T2, Acyl-CoA desaturase 1; test: Inhibition of SCD-1 activity in Sprague-Dawley rat microsome assessed as reduction in [I-14C] stearoyl CoA desaturation by scintillation counting; assay type: microsomes
Mus musculus [4] = test: Antidiabetic activity in po dosed diet-induced obese fasted C57BL6 mouse assessed as increase in glucose clearance administered 1 hr before glucose challenge measured 12 hrs thereafter by OGTT; assay type: functional; details: in the assay text read “2 hrs” for “12 hrs”
Summary of the method: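 Male C57/Bl6 mice were kept on a high fat diet for at least 14 weeks from 6 weeks of age, then fasted 16 h. Compound was given orally 1 h before a 2 g/kg oral glucose load.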

Mus musculus [5] = test: Antidiabetic activity in diet-induced obese C57BL6 mouse assessed as reduction in liver triglyceride level at 20 mg/kg, po BID; assay type: functional, organism-based; set-up: dose 20 mg/kg
Summary of the method: (§2)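 eDIO mice (high fat diet for at least 18 weeks) were dosed orally bid for 28 days, with n = 8–10/group. At termination, livers were collected for histological steatosis assessment and triglyceride measurement.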

Mus musculus [6] = test: Antidiabetic activity in diet-induced obese C57BL6 mouse assessed as reduction in liver triglyceride level at 60 mg/kg, po BID; assay type: functional, organism-based; set-up: dose 60 mg/kg; summary of the method: as §2
Mus musculus [7] = test: Antidiabetic activity in diet-induced obese C57BL6 mouse assessed as reduction in liver steatosis at 20 to 60 mg/kg, po BID measured on day 28; assay type: functional, organism-based; summary of the method: as §2

SMILES	IC50 (Stearoyl-CoA desaturase) [µM]	Kp at 6 h [1]	Ratio (Liver)	Ratio IC50 (HepG2)	IC50 (Acyl-CoA desaturase 1 [2]) [µM]	IC50 (Acyl-CoA desaturase 1 [3]) [µM]	Activity (Mus musculus [4])	Activity (Mus musculus [5])	Activity (Mus musculus [6])	Activity (Mus musculus [7])
FC(F)(F)c1ccccc1OC1CCN(c2nnc(-c3nn[nH]n3)s2)CC1	> 50	15	330	> 14	3.47	0.276	–	–	–	–
O=C(O)Cn1nnc(-c2cc(N3CCC(Oc4cc(F)ccc4Br)CC3)no2)n1	–	–	–	–	–	–	Dose-dependent effect	Active	inactive	Active
Fc1ccc(Br)c(OC2CCN(c3nnc(-c4nn[nH]n4)s3)CC2)c1	12.6	–	26	4	3.07	0.034	–	–	–	–
